MIN6 prolif – inducers of MIN6 beta-cell proliferation, primary screen, ATP luminescence, uHTS; 330,000 tested, 0.29% active; proliferation, % at 10 µM; MIN6 cells proliferation, ATPlite luminescence, 48 h; cells starved in 0.2% serum; 100% = growth in 10% serum; AID 2380, 2010;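 active means compounds whose signal lies at least 3.5 SD above the mean of all wells on their plate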
Yeast superoxide – reduction of superoxide in aged yeast, primary screen, HTS. AID 2690, 2010. superoxide response (% of plate mean), % at 10 µM. 330,000 tested, 0.18% active. S. cerevisiae aged cells, superoxide DHE fluorescence; active compounds read low;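 active means superoxide response under a set limit, about three screen SD below normal, cut at about 65% in these data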;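 further: yeast aged for seven days with compound at 30 °C before DHE staining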
KLK7 zymogen act – proKLK7 zymogen activators, primary screen, biochemical, fluorescence intensity | AID 652039, 2013 | Kallikrein-7 (Homo sapiens), P49862 | 370,000 tested, 0.9% active | purified proKLK7, EDANS-DABCYL substrate fluorescence; 100% is mature enzyme control, 0% vehicle | activation, % at 7 µM;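 active means activation above the mean of all tested compounds plus 3 SD, computed per campaign excluding outliers beyond control limits, cut at about 13% in these data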
Target sequence (P49862 whole entry, looked up): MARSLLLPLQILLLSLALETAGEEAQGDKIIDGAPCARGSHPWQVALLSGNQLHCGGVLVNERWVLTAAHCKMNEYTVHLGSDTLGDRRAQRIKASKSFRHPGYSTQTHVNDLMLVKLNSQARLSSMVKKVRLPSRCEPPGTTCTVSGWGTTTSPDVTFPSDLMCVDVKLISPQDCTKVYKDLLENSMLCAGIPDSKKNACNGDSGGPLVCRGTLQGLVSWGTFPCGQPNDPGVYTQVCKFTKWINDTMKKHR
Rce1 inhib – yeast Rce1p protease inhibitors, primary screen, biochemical, fluorescence, cell-free homogeneous; CAAX prenyl protease 2 (Saccharomyces cerevisiae (strain ATCC 204508 / S288c)), Q03530; yeast membranes, quenched prenylated peptide cleavage fluorescence; calls only; 290,000 tested, 0.27% active; AID 2563, 2010;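 active means fall in fluorescence gain of 50% or more versus controls, with final raw signal at or below 3038400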
Target sequence (Q03530 whole entry, looked up): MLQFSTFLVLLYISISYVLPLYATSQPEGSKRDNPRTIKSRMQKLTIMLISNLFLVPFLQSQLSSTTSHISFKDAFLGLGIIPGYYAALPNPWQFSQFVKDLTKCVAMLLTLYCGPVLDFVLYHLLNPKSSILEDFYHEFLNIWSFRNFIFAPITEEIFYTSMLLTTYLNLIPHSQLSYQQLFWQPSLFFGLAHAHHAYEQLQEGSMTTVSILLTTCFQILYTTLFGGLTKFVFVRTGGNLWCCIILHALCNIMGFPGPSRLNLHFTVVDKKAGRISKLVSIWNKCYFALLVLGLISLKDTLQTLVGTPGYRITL
T cell modulator – modulators of CD8 T cell-vesicle binding, primary screen, mouse 2C CD8+ T cells, flow cytometry; AID 2052, 2009; 330,000 tested, 0.068% active; response (vesicle binding), % at 7 µM; 2C CD8+ T cell-vesicle binding; active compounds read low;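 active means response, share of CD8 T cells binding vesicles, and their 90th percentile fluorescence all below set limits, cut at about 80% in these data, passing the limit was not always enough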;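 further: values below 100% mean blocked vesicle binding to the CD8+ T cells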
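incubation = binding step 1.5 h, 37 °C, antibody labelling 20 min, ice | test system = 2C mouse CD8+ T cells | read-out basis = percent CD8+ FL2 mean versus row control | controls = Peptide-free naked vesicles (low) and QL9 vesicles with 0.7% DMSO vehicle (high) | detection = flow cytometry of vesicle-bound cells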
V-ATPase pHluor – regulators of yeast V-ATPase proton pumping, primary screen, pHLuorin cytosolic pH fluorescence; response, % at 10 µM; S. cerevisiae; 350,000 tested, 0.37% active; AID 504577, 2011; in the data active means response mostly above about 7.3%, no sharp cut-off; inactive means mostly below about 5.4%; further: actives read high
Superoxide pick – superoxide lowering in aged yeast cells, confirmation, cherry picked compounds; shares compounds with Yeast superoxide; 850 tested, 1% active; superoxide response (% of plate), % at 10 µM; S. cerevisiae aging, superoxide DHE fluorescence; active compounds read low;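 active means superoxide signal below 65% of the plate average of sample wells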;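 further: cells aged with compound for 7 days at 30 degrees C before staining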
DHE fluor count – DHE quenching or ROS scavenging interference in aged yeast, artefact control for yeast caloric restriction mimetic project, S. cerevisiae BY4741, flow cytometry; fluorescence response, % at 10 µM; shares compounds with Yeast superoxide; 850 tested, under 10 active; DHE fluorescence; active compounds read low; AID 435000, 2010;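 active means fluorescence response below 15%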;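 further: lower means stronger quenching of DHE signal or ROS scavenging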
A number is an active result; . = inactive; / = not tested or not shown. In the library only some 1.9% were active in any assay of this set; here they are far more common.

SMILES | MIN6 prolif | Yeast superoxide | KLK7 zymogen act | Rce1 inhib | T cell modulator | V-ATPase pHluor | Superoxide pick | DHE fluor count
CCCn1nnnc1NCc1ccc(N(CC)CC)cc1 | . | . | . | . | . | . | / | /
CCCc1cc(=O)oc2cc(C)cc(OCC(=O)NC3CC3)c12 | . | . | . | . | . | . | / | /
O=C(CCN1C(=O)c2ccccc2C1=O)NCc1ccc(F)cc1 | . | . | . | . | . | . | / | /
CC1CN(S(=O)(=O)c2cc(C(=O)N3CCCCC3C)ccc2Cl)CC(C)O1 (configuration not stated) | . | . | . | / | . | . | / | /
CC1(C)Cc2ccccc2C2=NNC(=O)C2=N1 | . | 56 | . | . | . | . | . | .
Cc1noc(C)c1-c1nc(CS(=O)(=O)c2ccccc2)no1 | . | . | . | / | . | . | / | /
CCn1c(SCC(=O)N2CCN(S(=O)(=O)c3ccccc3)CC2)nnc1-c1cccs1 | . | 63 | . | . | . | . | . | .
Cc1cccc(C)c1NC(=O)COn1nnc2ccc(C(F)(F)F)cc21 | . | . | . | . | . | . | / | /
O=c1ccoc2ccccc12 | / | / | . | / | / | / | / | /
CC1Oc2ccccc2N(CC(=O)c2ccccc2)C1=O (configuration not stated) | . | 60 | / | . | . | . | . | .
Cc1cccc(NS(=O)(=O)c2cc(C(=O)N3CCN(C)CC3)ccc2C)c1 | . | 64 | . | . | . | . | . | .
Cc1ccc(-c2cc3nc(-c4ccccc4)cc(N4CCC5(CC4)OCCO5)n3n2)cc1 | . | . | . | . | . | . | / | /
COc1ccc(Cc2c(-c3ccc(OC)c(OC)c3)nc3ccc(C)cn23)c(C)c1 | / | / | . | / | / | / | / | /
O=C(OCc1c(F)cccc1Cl)c1cnc2ccccc2n1 | . | 54 | . | / | . | . | . | .
COC[C@H]1O[C@]2(c3ccccc3)CO[C@H]1[C@@H](/C=C/c1ccccc1)C2 | / | / | . | / | / | / | / | /
O=C(Nc1ccc2ccccc2c1)c1ccc(Cl)cc1Cl | . | 50 | . | . | . | . | . | .
O=C(NC1CC1)C1CCN(c2ccc(S(=O)(=O)N3CCOCC3)cc2)CC1 | . | 65 | / | . | . | . | . | .
CCCCc1c(-c2ccccc2OC)ncn1Cc1ccc(OC)c(Cl)c1 | / | / | . | / | / | / | / | /
COCCn1c(SCC(=O)Nc2ccc(NC(C)=O)cc2)nc2ccccc2c1=O | . | 51 | . | . | . | . | . | .
COc1ccccc1N1CCN(CC(O)COc2ccc3c(C)cc(=O)oc3c2)CC1 (configuration not stated) | . | . | . | . | . | . | / | /
Cc1ccc2c(CN3CCOCC3)cc(=O)oc2c1C | . | . | . | . | . | . | / | /
O=C(COn1nnc2ccc(C(F)(F)F)cc21)Nc1nnc(-c2ccccc2)o1 | . | 60 | . | . | . | . | . | .
CCn1c(SCC(=O)Nc2ccc(C(=O)OC)cc2)nnc1-c1cccs1 | . | . | . | . | . | . | . | .
CCCCCC(=O)NC(=S)Nc1cccc(C(C)=O)c1 | . | 60 | . | / | . | . | . | .
COC(=O)c1ccc(NC(=O)CSc2ccc(-c3ccccn3)nn2)cc1 | . | . | . | . | . | . | . | .
SMILES | MIN6 prolif | Yeast superoxide | KLK7 zymogen act | Rce1 inhib | T cell modulator | V-ATPase pHluor | Superoxide pick | DHE fluor count
COc1ccc(C(=O)CN2C(=O)c3ccccc3C2=O)c(OC)c1 | . | 63 | . | . | . | . | . | .
CC(C)(C)c1ccc(C(=O)C2CCCN(C(=O)CN3CCCC3=O)C2)cc1 (configuration not stated) | . | . | . | . | . | . | / | /
Cc1noc(NS(=O)(=O)c2ccc(N/C=C/C(=O)c3ccc4c(c3)OCO4)cc2)c1C | . | 65 | . | . | . | . | . | .
COc1ccccc1C(=O)Nc1nc2cc3c(cc2s1)OCO3 | . | . | . | . | . | . | / | /
COC1=C[C@H](C(=O)NCc2ccccn2)[C@@]2(C)Cc3ccccc3[C@H]2CC1=O | / | / | . | / | / | / | / | /
Cc1cccc(C)c1OCC(=O)NCc1ccccc1 | . | 46 | . | . | . | . | . | .
O=C(NCCCN1CCOCC1)c1ccc2c(c1)N(Cc1ccc(F)cc1)CCS2 | . | . | . | . | . | . | / | /
COc1ccc(-n2c(SCC(=O)Nc3ccc(S(=O)(=O)Nc4nccs4)cc3)nnc2-c2cccs2)cc1 | / | / | . | / | / | / | / | /
O=C(NCc1ccccc1)[C@H]1CCCN1 | / | / | . | / | / | / | / | /
CCc1ccc2oc(C(=O)N3CCN(c4ccccc4OC)CC3)cc(=O)c2c1 | . | 62 | . | . | . | . | . | .
C#Cc1cccc(-n2nnc(C(=O)OC)c2-c2ccccc2)c1 | . | 52 | . | . | . | . | . | .
O=C(N/C(=C/c1ccccc1)C(=O)N1CCCCC1)c1ccco1 | . | . | . | . | . | . | / | /
COc1ccc(C(=O)N2CCN(c3ccccc3OC)CC2)cc1 | . | . | . | . | . | . | . | .
c1ccc(-n2c(SCc3cccc4ccccc34)nnc2-c2ccncc2)cc1 | / | / | . | / | / | / | / | /
O=C(OCC(=O)c1cccc2ccccc12)c1ccc(CO)cc1 | . | . | . | . | . | . | / | /
Cc1nnsc1-c1c(C(=O)N2CCOCC2)c(C)nn1-c1ccc(Cl)cc1 | . | 46 | . | . | . | . | . | .
COCCN(C(=O)COC(=O)Cc1ccc(Cl)cc1)c1c(N)n(Cc2ccccc2)c(=O)[nH]c1=O | / | / | . | / | / | / | / | /
CCOc1ccc(C(=O)N2CCN(c3cccc(C)c3C)CC2)cc1 | . | . | . | . | . | . | . | .
COc1ccc(NC(=O)/C=C/c2ccc(OC)c(OC)c2)cn1 | . | . | . | . | . | . | / | /
Clc1ncccc1OCc1ccccc1 | . | . | . | . | . | . | / | /
Cc1ccc(S(=O)(=O)N2CCC3(CC2)OCCN3S(=O)(=O)c2cccs2)cc1 | . | . | . | . | . | . | / | /
CCn1c(C)nnc1SCC(=O)Nc1ccc(C(C)=O)cc1 | . | 59 | . | . | . | . | . | .
Cc1ccc(C2CCC3(CCC(=O)N3CCOC(=O)Nc3ccc(Br)cc3)CC2)cc1 (configuration not stated) | / | / | . | / | / | / | / | /
